Key:
Format in all cases: toxicity, cell-based
Fibroblast [1] = assay: Incucyte cell viability with human fibroblast; conditions: 10 µM, compound concentration 10 uM; also: filed as whole numbers so only -1 and 0 and 1 occur
HEK-293T = assay: Incucyte cell viability with HEK293T; conditions: human, 10 µM, compound concentration 10 uM; also: filed as whole numbers so only -1 and 0 and 1 occur
Fibroblast [2] = assay: Multiplex assay against human fibroblast
Summary of the method: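 Four dyes were applied at seeding to live cells: Hoechst33342, BioTracker Green Microtubule Cytoskeleton Dye, MitoTracker Red and Annexin V Alexa Fluor 680. Imaging after compound addition used a CQ1 microscope at 37°C and 5% CO2. CellPathfinder machine-learning gating then sorted cells into Hoechst high-intensity objects or normal cells, normal cells into healthy, pyknosed or fragmented nuclei, and pyknosed cells into mitotic or apoptotic, with tubulin, mitochondrial-mass and membrane-permeability phenotypes given as per cents of healthy-nucleus cells.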

U2OS = assay: Incucyte cell viability with U2OS; conditions: human, 10 µM, compound concentration 10 uM; also: filed as whole numbers so only -1 and 0 and 1 occur
[3] = 0 h, replicate number 1, timepoint 0 hours
[4] = 0 h, replicate number 2, timepoint 0 hours
[5] = 6 h, replicate number 1, timepoint 6 hours
[6] = 12 h, replicate number 1, timepoint 12 hours
[7] = 18 h, replicate number 1, timepoint 18 hours
[8] = 24 h, replicate number 1, timepoint 24 hours
[9] = 12 h, 1 µM, compound concentration 1 uM, replicate 1
[10] = 12 h, 1 µM, compound concentration 1 uM, replicate 2
[11] = 12 h, 10 µM, compound concentration 10 uM, replicate 1
[12] = 12 h, 10 µM, compound concentration 10 uM, replicate 2
[13] = 24 h, 1 µM, compound concentration 1 uM, replicate 1
[14] = 24 h, 1 µM, compound concentration 1 uM, replicate 2
[15] = 24 h, 10 µM, compound concentration 10 uM, replicate 1
[16] = 24 h, 10 µM, compound concentration 10 uM, replicate 2

CN(C)C/C=C/C(=O)Nc1cc2c(Nc3ccc(F)c(Cl)c3)ncnc2cc1O[C@H]1CCOC1.O=C(O)/C=C\C(=O)O.O=C(O)/C=C\C(=O)O [AFATINIB DIMALEATE]
Growth Rate (Fibroblast [1]; [3]): 0 | Growth Rate (Fibroblast [1]; [4]): 1 | Growth Rate (Fibroblast [1]; [5]): 0 | Growth Rate (Fibroblast [1]; [6]): 0 | Growth Rate (Fibroblast [1]; [7]): 0 | Growth Rate (Fibroblast [1]; [8]): 0 | Growth Rate (HEK-293T; [5]): 0 | Growth Rate (HEK-293T; [6]): 0 | Growth Rate (HEK-293T; [7]): 0 | Growth Rate (HEK-293T; [8]): 0 | Population Apoptotic (%) (Fibroblast [2]; [9]): 66% | Population Fragmented Nuclei (%) (Fibroblast [2]; [9]): 30% | Population Healthy Nuclei (%) (Fibroblast [2]; [9]): 53% | Population Hoechst High Intensity Objects (%) (Fibroblast [2]; [9]): 13% | Population Membrane Permeable-Phenotype (%) (Fibroblast [2]; [9]): 13% | Population Mitochondria Different-Phenotype (%) (Fibroblast [2]; [9]): 3% | Population Mitotic Cells (%) (Fibroblast [2]; [9]): 33% | Population Normal (%) (Fibroblast [2]; [9]): 86% | Population Pyknosed Nuclei (%) (Fibroblast [2]; [9]): 16% | Population Tubulin-Different-Phenotype (%) (Fibroblast [2]; [9]): 10% | Total Cell Count (Fibroblast [2]; [9]): 234 | Population Apoptotic (%) (Fibroblast [2]; [10]): 45% | Population Fragmented Nuclei (%) (Fibroblast [2]; [10]): 60% | Population Healthy Nuclei (%) (Fibroblast [2]; [10]): 21% | Population Hoechst High Intensity Objects (%) (Fibroblast [2]; [10]): 38% | Population Membrane Permeable-Phenotype (%) (Fibroblast [2]; [10]): 7% | Population Mitochondria Different-Phenotype (%) (Fibroblast [2]; [10]): 30% | Population Mitotic Cells (%) (Fibroblast [2]; [10]): 54% | Population Normal (%) (Fibroblast [2]; [10]): 61% | Population Pyknosed Nuclei (%) (Fibroblast [2]; [10]): 18% | Population Tubulin-Different-Phenotype (%) (Fibroblast [2]; [10]): 15% | Total Cell Count (Fibroblast [2]; [10]): 99 | Population Apoptotic (%) (Fibroblast [2]; [11]): 58% | Population Fragmented Nuclei (%) (Fibroblast [2]; [11]): 27% | Population Healthy Nuclei (%) (Fibroblast [2]; [11]): 50% | Population Hoechst High Intensity Objects (%) (Fibroblast [2]; [11]): 24% | Population Membrane Permeable-Phenotype (%) (Fibroblast [2]; [11]): 18% | Population Mitochondria Different-Phenotype (%) (Fibroblast [2]; [11]): 12% | Population Mitotic Cells (%) (Fibroblast [2]; [11]): 41% | Population Normal (%) (Fibroblast [2]; [11]): 75% | Population Pyknosed Nuclei (%) (Fibroblast [2]; [11]): 22% | Population Tubulin-Different-Phenotype (%) (Fibroblast [2]; [11]): 68% | Total Cell Count (Fibroblast [2]; [11]): 247 | Population Apoptotic (%) (Fibroblast [2]; [12]): 22% | Population Fragmented Nuclei (%) (Fibroblast [2]; [12]): 33% | Population Healthy Nuclei (%) (Fibroblast [2]; [12]): 52% | Population Hoechst High Intensity Objects (%) (Fibroblast [2]; [12]): 34% | Population Membrane Permeable-Phenotype (%) (Fibroblast [2]; [12]): 16% | Population Mitochondria Different-Phenotype (%) (Fibroblast [2]; [12]): 13% | Population Mitotic Cells (%) (Fibroblast [2]; [12]): 77% | Population Normal (%) (Fibroblast [2]; [12]): 65% | Population Pyknosed Nuclei (%) (Fibroblast [2]; [12]): 13% | Population Tubulin-Different-Phenotype (%) (Fibroblast [2]; [12]): 91% | Total Cell Count (Fibroblast [2]; [12]): 104 | Population Apoptotic (%) (Fibroblast [2]; [13]): 72% | Population Fragmented Nuclei (%) (Fibroblast [2]; [13]): 35% | Population Healthy Nuclei (%) (Fibroblast [2]; [13]): 53% | Population Hoechst High Intensity Objects (%) (Fibroblast [2]; [13]): 18% | Population Membrane Permeable-Phenotype (%) (Fibroblast [2]; [13]): 5% | Population Mitochondria Different-Phenotype (%) (Fibroblast [2]; [13]): 7% | Population Mitotic Cells (%) (Fibroblast [2]; [13]): 27% | Population Normal (%) (Fibroblast [2]; [13]): 81% | Population Pyknosed Nuclei (%) (Fibroblast [2]; [13]): 10% | Population Tubulin-Different-Phenotype (%) (Fibroblast [2]; [13]): 13% | Total Cell Count (Fibroblast [2]; [13]): 247 | Population Apoptotic (%) (Fibroblast [2]; [14]): 50% | Population Fragmented Nuclei (%) (Fibroblast [2]; [14]): 54% | Population Healthy Nuclei (%) (Fibroblast [2]; [14]): 28% | Population Hoechst High Intensity Objects (%) (Fibroblast [2]; [14]): 34% | Population Membrane Permeable-Phenotype (%) (Fibroblast [2]; [14]): 0% | Population Mitochondria Different-Phenotype (%) (Fibroblast [2]; [14]): 6% | Population Mitotic Cells (%) (Fibroblast [2]; [14]): 50% | Population Normal (%) (Fibroblast [2]; [14]): 65% | Population Pyknosed Nuclei (%) (Fibroblast [2]; [14]): 17% | Population Tubulin-Different-Phenotype (%) (Fibroblast [2]; [14]): 12% | Total Cell Count (Fibroblast [2]; [14]): 87 | Population Apoptotic (%) (Fibroblast [2]; [15]): 57% | Population Fragmented Nuclei (%) (Fibroblast [2]; [15]): 29% | Population Healthy Nuclei (%) (Fibroblast [2]; [15]): 54% | Population Hoechst High Intensity Objects (%) (Fibroblast [2]; [15]): 38% | Population Membrane Permeable-Phenotype (%) (Fibroblast [2]; [15]): 19% | Population Mitochondria Different-Phenotype (%) (Fibroblast [2]; [15]): 21% | Population Mitotic Cells (%) (Fibroblast [2]; [15]): 42% | Population Normal (%) (Fibroblast [2]; [15]): 61% | Population Pyknosed Nuclei (%) (Fibroblast [2]; [15]): 15% | Population Tubulin-Different-Phenotype (%) (Fibroblast [2]; [15]): 61% | Population Apoptotic (%) (Fibroblast [2]; [16]): 66% | Population Fragmented Nuclei (%) (Fibroblast [2]; [16]): 49% | Population Healthy Nuclei (%) (Fibroblast [2]; [16]): 36% | Population Hoechst High Intensity Objects (%) (Fibroblast [2]; [16]): 35% | Population Membrane Permeable-Phenotype (%) (Fibroblast [2]; [16]): 34% | Population Mitochondria Different-Phenotype (%) (Fibroblast [2]; [16]): 26% | Population Mitotic Cells (%) (Fibroblast [2]; [16]): 33% | Population Normal (%) (Fibroblast [2]; [16]): 64% | Population Pyknosed Nuclei (%) (Fibroblast [2]; [16]): 14% | Population Tubulin-Different-Phenotype (%) (Fibroblast [2]; [16]): 82% | Total Cell Count (Fibroblast [2]; [16]): 98 | Growth Rate (U2OS; [3]): 0 | Growth Rate (U2OS; [4]): 1 | Growth Rate (U2OS; [5]): 0 | Growth Rate (U2OS; [6]): 0 | Growth Rate (U2OS; [7]): 0 | Growth Rate (U2OS; [8]): 0
